Measured values from ChEMBL document CHEMBL1128448, “Synthesis and antifungal activity of new azole derivatives containing an N-acylmorpholine ring” (1995).
Converted amounts (≈) assume the structure as drawn.

What was measured:
Type in all cases: functional
[1] = test system: Candida tropicalis; assay: In vitro evaluation of minimum inhibitory concentration against Candida tropicalis 2.11
How it was run: (§1)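 Stocks are 800 μg/mL in 50% ethanol. Each plate gets 10 μL of inoculum at 10^5 cfu/mL. Incubation at 25 °C, 48 h for yeasts and 120 h for dermatophytes and molds. Organisms are ATCC strains or clinical isolates.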

[2] = test system: Candida parapsilosis; assay: In vitro evaluation of minimum inhibitory concentration against Candida parapsilosis 61; how it was run: as §1
[3] = test system: Aspergillus flavus; assay: In vivo Evaluation of minimum inhibitory concentration against Aspergillus flavus 19; conditions: in the assay text read “In vitro” for “In vivo”; how it was run: as §1
[4] = test system: Kluyveromyces marxianus; assay: In vitro evaluation of minimum inhibitory concentration against Candida pseudotropicalis 13; how it was run: as §1
[5] = test system: Mus sp.; assay: In vivo evaluation of % survival rate after peroral administration on 5th day at dose 1 mg/kg; conditions: route oral, 1 mg/kg
[6] = test system: Mus sp.; assay: In vivo evaluation of % survival rate after peroral administration on 5th day at dose 2.5 mg/kg; conditions: Mus sp., po
[7] = test system: Mus sp.; assay: In vivo evaluation of % survival rate after peroral administration on 7th day at dose 2.5 mg/kg; conditions: Mus sp., po
[8] = test system: Meyerozyma guilliermondii; assay: In vitro Evaluation of minimum inhibitory concentration against Candida guilliermondii 26; how it was run: as §1
[9] = test system: Mus sp.; assay: In vivo evaluation of % survival rate after peroral administration on 3rd day at dose 2.5 mg/kg; conditions: Mus sp., po
[10] = test system: Candida albicans; assay: […] Evaluation of minimum inhibitory concentration against Candida albicans 60; how it was run: as §1
[11] = test system: Mus sp.; assay: In vivo evaluation of % survival rate after peroral administration on 9th day at dose 1 mg/kg; conditions: route oral, 1 mg/kg
[12] = test system: Rhodotorula mucilaginosa; assay: In vitro evaluation of minimum inhibitory concentration against Rhodotorula rubra 16; how it was run: as §1
[13] = test system: Candida albicans; assay: In vitro Evaluation of minimum inhibitory concentration against Candida albicans 76; how it was run: as §1
[14] = test system: Candida albicans; assay: […] Evaluation of minimum inhibitory concentration against Candida albicans 406; how it was run: as §1
[15] = test system: Mus sp.; assay: In vivo evaluation of % survival rate after peroral administration on 7th day at dose 1 mg/kg; conditions: route oral, 1 mg/kg
[16] = test system: Mus sp.; assay: In vivo evaluation of % survival rate after peroral administration on 9th day at dose 2.5 mg/kg; conditions: Mus sp., po

Q: With `C[C@H]1N(C(=O)c2ccc(C(F)(F)F)cc2)CC(=O)O[C@@]1(Cn1cncn1)c1ccc(Cl)cc1Cl` (racemic) as the compound, how does the MIC [1] read?
A: 80 µg/mL (≈ 156 µM)

Q: What about the MIC [2] of the same compound?
A: 40 µg/mL (≈ 77.9 µM)

Q: What about the MIC [3] of the same compound?
A: > 80 µg/mL

Q: And the MIC [4]?
A: 20 µg/mL (≈ 39 µM)

Q: And the Survival [5]?
A: 80%

Q: What about the survival at 2.5 mg/kg [6] of the same compound?
A: 100%

Q: What about the survival at 2.5 mg/kg [7] of the same compound?
A: 100%

Q: What about the MIC [8] of the same compound?
A: 80 µg/mL (≈ 156 µM)

Q: And the survival at 2.5 mg/kg [9]?
A: 100%

Q: And the MIC [10]?
A: 10 µg/mL (≈ 19.5 µM)

Q: What about the Survival [11] of the same compound?
A: 45%

Q: What about the MIC [12] of the same compound?
A: 80 µg/mL (≈ 156 µM)

Q: And the MIC [13]?
A: 20 µg/mL (≈ 39 µM)

Q: What about the MIC [14] of the same compound?
A: 5 µg/mL (≈ 9.74 µM)

Q: And the Survival [15]?
A: 55%

Q: What about the survival at 2.5 mg/kg [16] of the same compound?
A: 100%
